In ChEMBL document CHEMBL2016522, “Discovery and Hit-to-Lead Optimization of Non-ATP Competitive MK2 (MAPKAPK2) Inhibitors” (ACS Med Chem Lett, 2011):

Key:
[1] = Cytotoxicity against human SW1353 cells after 30 mins by ATP-dependent luciferase luminescence assay; format: cell-based
[2] = biological target: T1, MAP kinase-activated protein kinase 2 (Homo sapiens, UniProt P49137); experiment: Inhibition of MK2-mediated HSP27 phosphorylation in IL-1beta stimulated human SW1353 cells incubated for 30 mins prior to IL-1beta-stimulation measured after 27 mins by ELISA; format: cell-based
[3] = biological target: T1, MAP kinase-activated protein kinase 2; experiment: Inhibition of MK2 using Acam peptide as substrate incubated for 30 mins prior to substrate addition measured after 10 mins using 100 uM ATP by DELFIA assay
SW1353 = experiment: Inhibition of IL1beta-stimulated MMP13 secretion in human SW1353 cells incubated for 30 mins prior to IL1beta-stimulation measured after 24 hrs by ELISA; format: functional, cell-based
Procedure, shortened: (§1)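 Cells are treated with a range of compound concentrations, then stimulated with IL1-β, and secreted MMP-13 is measured. Two cell systems are used: the SW1353 line and human primary chondrocytes derived from osteoarthritis tissue. Each data point is the average, with standard error, of duplicate samples.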

[4] = biological target: Casein kinase I isoform gamma-3 (Homo sapiens) (UniProt Q9Y6M4); experiment: Inhibition of human CK1gamma3 at 10 uM
THP-1 [5] = experiment: Antiinflammatory activity in human THP1 cells assessed as inhibition of LPS-induced IL6 production incubated for 30 mins prior to LPS-challenge measured after 18 hrs by immunoabsorbent-based electrochemical luminescence assay; format: functional, cell-based
Procedure, shortened: (§2)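 Human THP1 acute monocytic leukemia cells are treated with a range of compound concentrations and stimulated with LPS. Secreted TNFα or IL6 is then measured. Each data point is the average, with standard error, of duplicate samples.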

Homo sapiens = species on record: Homo sapiens; experiment: (§3) Inhibition of IL1beta-stimulated MMP13 secretion in human primary chondrocytes incubated for 30 mins prior to IL1beta-stimulation measured after 24 hrs by ELISA; format: functional, cell-based; procedure, shortened: as §1
THP-1 [6] = experiment: Antiinflammatory activity in human THP1 cells assessed as inhibition of LPS-induced TNFalpha production incubated for 30 mins prior to LPS-challenge measured after 3 hrs by ELISA; format: functional, cell-based; procedure, shortened: as §2
[7] = biological target: Tyrosine-protein kinase Lck (Homo sapiens, UniProt P06239); experiment: Inhibition of human LCK
[8] = biological target: Casein kinase I isoform delta (Homo sapiens, UniProt P48730); experiment: Inhibition of human CSNK1D
[9] = biological target: Interleukin-1 receptor-associated kinase 4 (Homo sapiens, UniProt Q9NWZ3); experiment: Inhibition of human IRAK4
[10] = biological target: RAC-alpha serine/threonine-protein kinase (Homo sapiens, UniProt P31749); experiment: Inhibition of human AKT1
[11] = biological target: Testis-specific serine/threonine-protein kinase 2 (Homo sapiens, UniProt Q96PF2); experiment: Inhibition of human TSSK2
[12] = Solubility of the compound; format: physicochemical
[13] = biological target: Insulin-like growth factor 1 receptor (Homo sapiens, UniProt P08069); experiment: Inhibition of human IGF1R
[14] = biological target: Inhibitor of nuclear factor kappa-B kinase subunit beta (Homo sapiens, UniProt O14920); experiment: Inhibition of human IKKB
[15] = biological target: T1, MAP kinase-activated protein kinase 2; experiment: Inhibition of MK2 using Acam peptide as substrate incubated for 30 mins prior to substrate addition measured after 10 mins using 2 uM ATP by DELFIA assay
[16] = biological target: Calcium/calmodulin-dependent protein kinase type IV (Homo sapiens, UniProt Q16566); experiment: Inhibition of human CAMK4
[17] = biological target: Hepatocyte growth factor receptor (Homo sapiens, UniProt P08581); experiment: Inhibition of human MET
[18] = biological target: Serine/threonine-protein kinase Chk1 (Homo sapiens, UniProt O14757); experiment: Inhibition of human CHK1
[19] = biological target: Rho-associated protein kinase 2 (Homo sapiens, UniProt O75116); experiment: Inhibition of human ROCK2
[20] = biological target: Serine/threonine-protein kinase 3 (Homo sapiens, UniProt Q13188); experiment: Inhibition of human MST2
Cytochrome P450 3A4 [21] = biological target: T2, Cytochrome P450 3A4 (Homo sapiens, UniProt P08684); experiment: Inhibition of CYP3A4 in human liver microsomes co-incubated with testosterone; format: ADME, Microsome
Procedure, shortened: (§4)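 Tested against a panel of cytochrome P450 enzymes at compound concentrations up to 30 μM.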

Cytochrome P450 3A4 [22] = biological target: T2, Cytochrome P450 3A4; experiment: Inhibition of CYP3A4 in human liver microsomes using testosterone as substrate incubated for 30 mins prior to substrate addition; format: ADME, Microsome; procedure, shortened: as §4
Cytochrome P450 2C9 [23] = biological target: T3, Cytochrome P450 2C9 (Homo sapiens, UniProt P11712); experiment: Inhibition of CYP2C9 in human liver microsomes co-incubated with tolbutamide; format: ADME, Microsome; procedure, shortened: as §4
Cytochrome P450 2C9 [24] = biological target: T3, Cytochrome P450 2C9; experiment: Inhibition of CYP2C9 in human liver microsomes using tolbutamide as substrate incubated for 30 mins prior to substrate addition; format: ADME, Microsome; procedure, shortened: as §4
[25] = as §3; format: functional, cell-based; procedure, shortened: as §1
Cytochrome P450 2D6 [26] = biological target: T4, Cytochrome P450 2D6 (Homo sapiens, UniProt P10635); experiment: Inhibition of CYP2D6 in human liver microsomes co-incubated with dextromethorphan; format: ADME, Microsome; procedure, shortened: as §4
Cytochrome P450 2D6 [27] = biological target: T4, Cytochrome P450 2D6; experiment: Inhibition of CYP2D6 in human liver microsomes using dextromethorphan as substrate incubated for 30 mins prior to substrate addition; format: ADME, Microsome; procedure, shortened: as §4
[28] = AUC (0 to 6 hrs) in rat at 10 mg/kg, po; format: ADME, organism-based; set-up: time < 6 hr, dose 10 mg/kg, route oral; conditions: plasma
Procedure, shortened: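 Single oral dose of 10 mg/kg in rats. Plasma exposure is reported as AUC in nM h.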

T1 sequence (P49137 whole entry): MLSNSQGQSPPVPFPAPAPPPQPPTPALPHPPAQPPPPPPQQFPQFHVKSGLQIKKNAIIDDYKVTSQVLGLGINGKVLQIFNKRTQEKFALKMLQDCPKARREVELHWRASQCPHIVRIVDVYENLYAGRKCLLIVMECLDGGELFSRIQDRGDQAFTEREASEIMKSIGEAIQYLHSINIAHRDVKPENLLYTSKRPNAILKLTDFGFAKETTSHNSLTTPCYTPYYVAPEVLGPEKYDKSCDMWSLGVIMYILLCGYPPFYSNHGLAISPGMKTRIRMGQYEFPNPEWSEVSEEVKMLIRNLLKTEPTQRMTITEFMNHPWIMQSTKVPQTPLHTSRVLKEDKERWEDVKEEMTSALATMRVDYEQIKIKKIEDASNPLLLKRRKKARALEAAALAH
T2 sequence (P08684 whole entry): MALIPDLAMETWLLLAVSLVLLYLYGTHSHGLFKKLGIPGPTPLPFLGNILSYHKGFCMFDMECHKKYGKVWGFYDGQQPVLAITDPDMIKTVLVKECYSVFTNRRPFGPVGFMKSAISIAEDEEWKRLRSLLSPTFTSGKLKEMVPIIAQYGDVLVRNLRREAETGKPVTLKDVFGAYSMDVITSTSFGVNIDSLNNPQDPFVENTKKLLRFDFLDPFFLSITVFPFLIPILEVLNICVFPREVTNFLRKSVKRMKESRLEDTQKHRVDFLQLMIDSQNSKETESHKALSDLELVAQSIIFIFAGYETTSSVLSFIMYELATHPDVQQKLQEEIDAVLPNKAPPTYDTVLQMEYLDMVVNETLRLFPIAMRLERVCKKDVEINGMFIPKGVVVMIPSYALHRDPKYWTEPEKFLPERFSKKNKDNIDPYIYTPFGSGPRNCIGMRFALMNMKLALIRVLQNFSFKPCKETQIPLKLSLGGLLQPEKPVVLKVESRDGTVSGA
T3 sequence (P11712 whole entry): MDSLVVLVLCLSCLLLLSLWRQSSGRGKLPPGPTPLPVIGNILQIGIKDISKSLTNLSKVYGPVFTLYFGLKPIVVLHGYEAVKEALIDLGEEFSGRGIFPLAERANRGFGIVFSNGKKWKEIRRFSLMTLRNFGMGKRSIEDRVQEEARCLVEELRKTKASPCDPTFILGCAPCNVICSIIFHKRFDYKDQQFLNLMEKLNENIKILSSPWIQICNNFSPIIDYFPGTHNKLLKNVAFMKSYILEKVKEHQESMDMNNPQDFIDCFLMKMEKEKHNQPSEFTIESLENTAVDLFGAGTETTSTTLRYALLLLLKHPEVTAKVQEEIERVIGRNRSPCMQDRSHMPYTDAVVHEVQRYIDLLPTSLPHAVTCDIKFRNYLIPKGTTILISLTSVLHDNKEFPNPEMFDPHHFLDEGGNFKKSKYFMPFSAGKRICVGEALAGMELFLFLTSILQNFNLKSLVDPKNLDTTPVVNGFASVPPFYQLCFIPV
T4 sequence (P10635 whole entry): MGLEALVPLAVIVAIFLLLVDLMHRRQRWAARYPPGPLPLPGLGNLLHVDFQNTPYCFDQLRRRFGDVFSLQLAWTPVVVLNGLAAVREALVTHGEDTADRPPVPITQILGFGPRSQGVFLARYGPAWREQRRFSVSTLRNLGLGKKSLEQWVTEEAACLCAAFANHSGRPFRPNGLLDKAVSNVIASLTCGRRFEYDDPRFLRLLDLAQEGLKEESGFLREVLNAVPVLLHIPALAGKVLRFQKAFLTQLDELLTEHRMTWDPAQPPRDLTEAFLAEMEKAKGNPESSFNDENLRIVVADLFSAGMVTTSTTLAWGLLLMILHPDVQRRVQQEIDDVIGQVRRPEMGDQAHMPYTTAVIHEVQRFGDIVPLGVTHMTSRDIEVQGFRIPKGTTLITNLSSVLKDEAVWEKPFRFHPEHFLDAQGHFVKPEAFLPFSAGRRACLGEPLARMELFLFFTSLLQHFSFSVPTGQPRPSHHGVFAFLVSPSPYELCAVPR
Chain of Rho-associated protein kinase 2 (O75116 whole entry): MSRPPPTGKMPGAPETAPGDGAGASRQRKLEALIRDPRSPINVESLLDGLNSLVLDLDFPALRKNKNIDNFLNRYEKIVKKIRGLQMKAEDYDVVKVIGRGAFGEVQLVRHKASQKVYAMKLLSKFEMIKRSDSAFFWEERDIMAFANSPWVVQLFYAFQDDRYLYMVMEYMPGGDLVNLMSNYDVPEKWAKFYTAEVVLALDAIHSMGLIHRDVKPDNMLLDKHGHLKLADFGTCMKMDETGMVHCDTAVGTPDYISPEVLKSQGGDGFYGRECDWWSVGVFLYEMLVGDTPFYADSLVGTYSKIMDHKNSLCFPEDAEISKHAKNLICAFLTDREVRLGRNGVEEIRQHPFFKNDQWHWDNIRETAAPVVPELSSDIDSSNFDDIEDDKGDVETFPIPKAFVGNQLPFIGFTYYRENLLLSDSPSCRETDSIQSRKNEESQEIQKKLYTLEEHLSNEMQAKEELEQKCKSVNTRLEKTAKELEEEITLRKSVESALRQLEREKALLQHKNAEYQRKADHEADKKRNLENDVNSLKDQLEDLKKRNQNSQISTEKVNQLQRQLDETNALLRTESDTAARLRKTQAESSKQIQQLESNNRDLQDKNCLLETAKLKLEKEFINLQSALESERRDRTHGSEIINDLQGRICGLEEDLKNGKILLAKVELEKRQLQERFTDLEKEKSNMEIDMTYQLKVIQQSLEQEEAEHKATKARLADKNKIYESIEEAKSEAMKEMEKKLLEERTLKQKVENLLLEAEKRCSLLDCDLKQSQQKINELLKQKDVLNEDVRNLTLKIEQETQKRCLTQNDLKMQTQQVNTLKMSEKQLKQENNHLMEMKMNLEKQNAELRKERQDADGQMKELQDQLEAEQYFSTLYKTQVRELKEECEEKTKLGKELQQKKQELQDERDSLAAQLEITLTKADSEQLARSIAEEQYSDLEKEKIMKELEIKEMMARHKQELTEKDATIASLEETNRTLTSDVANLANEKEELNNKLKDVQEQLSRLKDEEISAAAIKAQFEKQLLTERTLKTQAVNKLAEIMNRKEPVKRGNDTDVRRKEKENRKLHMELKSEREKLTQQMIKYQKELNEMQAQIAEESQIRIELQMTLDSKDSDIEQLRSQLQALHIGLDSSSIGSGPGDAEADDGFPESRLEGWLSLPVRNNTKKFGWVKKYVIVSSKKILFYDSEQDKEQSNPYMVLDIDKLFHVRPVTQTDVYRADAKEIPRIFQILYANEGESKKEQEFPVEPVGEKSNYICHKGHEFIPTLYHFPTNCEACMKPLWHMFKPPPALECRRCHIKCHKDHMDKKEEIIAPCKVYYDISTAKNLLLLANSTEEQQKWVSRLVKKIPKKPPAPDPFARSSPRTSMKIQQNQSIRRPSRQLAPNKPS
Chain of Interleukin-1 receptor-associated kinase 4 (Q9NWZ3 whole entry): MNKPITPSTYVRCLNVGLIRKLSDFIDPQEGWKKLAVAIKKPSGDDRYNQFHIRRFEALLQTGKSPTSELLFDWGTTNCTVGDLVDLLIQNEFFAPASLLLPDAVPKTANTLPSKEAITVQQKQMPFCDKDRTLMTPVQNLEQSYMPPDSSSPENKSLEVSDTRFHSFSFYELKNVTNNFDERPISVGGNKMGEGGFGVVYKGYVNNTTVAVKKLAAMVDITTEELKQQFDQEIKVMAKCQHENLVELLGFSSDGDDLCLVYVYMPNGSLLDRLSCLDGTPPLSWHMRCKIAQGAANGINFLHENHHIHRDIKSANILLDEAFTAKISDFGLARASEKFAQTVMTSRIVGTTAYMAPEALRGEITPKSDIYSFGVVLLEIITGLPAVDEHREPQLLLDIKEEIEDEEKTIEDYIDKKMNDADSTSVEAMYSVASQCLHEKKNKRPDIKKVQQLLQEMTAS
Chain of Calcium/calmodulin-dependent protein kinase type IV (Q16566 whole entry): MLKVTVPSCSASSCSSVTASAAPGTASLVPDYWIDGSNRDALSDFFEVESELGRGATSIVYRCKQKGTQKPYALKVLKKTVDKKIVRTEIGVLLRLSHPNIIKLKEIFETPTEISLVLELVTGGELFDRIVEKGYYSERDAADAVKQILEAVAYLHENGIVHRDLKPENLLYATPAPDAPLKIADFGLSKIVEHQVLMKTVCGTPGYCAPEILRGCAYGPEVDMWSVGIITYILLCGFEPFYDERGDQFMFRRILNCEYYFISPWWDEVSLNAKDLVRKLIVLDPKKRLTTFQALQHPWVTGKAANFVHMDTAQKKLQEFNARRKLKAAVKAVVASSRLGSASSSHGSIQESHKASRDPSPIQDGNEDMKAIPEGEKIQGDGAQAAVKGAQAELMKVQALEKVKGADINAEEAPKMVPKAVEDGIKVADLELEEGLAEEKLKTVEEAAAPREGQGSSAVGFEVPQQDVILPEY
Chain of RAC-alpha serine/threonine-protein kinase (P31749 whole entry): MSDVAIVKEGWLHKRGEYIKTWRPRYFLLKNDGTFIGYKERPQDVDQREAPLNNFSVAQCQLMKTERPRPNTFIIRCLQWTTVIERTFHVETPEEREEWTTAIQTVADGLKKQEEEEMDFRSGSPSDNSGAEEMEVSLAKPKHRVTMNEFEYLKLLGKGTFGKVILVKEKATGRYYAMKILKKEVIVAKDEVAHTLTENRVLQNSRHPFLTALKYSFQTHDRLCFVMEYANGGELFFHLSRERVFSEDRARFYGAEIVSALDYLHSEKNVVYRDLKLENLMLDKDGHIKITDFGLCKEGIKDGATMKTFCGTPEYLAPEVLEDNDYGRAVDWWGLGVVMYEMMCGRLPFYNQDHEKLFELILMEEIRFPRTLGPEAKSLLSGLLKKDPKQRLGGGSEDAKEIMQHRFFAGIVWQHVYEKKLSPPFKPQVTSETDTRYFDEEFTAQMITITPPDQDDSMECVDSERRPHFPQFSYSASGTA

Structure (SMILES) | EC50 [2] [µM] | IC50 [3] [µM] | CC50 at 0.5 h [1] [µM] | other results
CCN(C(=O)c1ccc(-c2ccc(Cl)cc2)o1)c1ccc(N2CCNCC2)cc1 |  |  | > 8 | 
CN1CCN(c2ccc(NC(=O)c3ccc(-c4ccc(Cl)cc4)o3)cc2)CC1 | 20 | 6 |  | 
CN(C(=O)c1ccc(-c2ccc(Cl)cc2)o1)c1ccc(N2CCNCC2)cc1 |  |  | > 20 | 
O=C(Nc1ccc(C2=CCNCC2)cc1)c1ccc(-c2ccc(Cl)cc2)o1 | 1.3 | 2.1 | 6.5 | 
O=C(Nc1ccc(N2CCNCC2)cc1C(F)(F)F)c1ccc(-c2ccc(Cl)cc2)o1 | > 8 | > 20 | 18 | 
O=C(Nc1ccc(N2CCC(O)CC2)cc1)c1ccc(-c2ccc(Cl)cc2)o1 |  | > 20 |  | 
O=C(c1ccc(-c2ccc(Cl)cc2)o1)N(Cc1ccccn1)c1ccc(N2CCNCC2)cc1 [listing 1 of 2 here] |  |  |  | inhibition (SW1353): Dose-dependent effect; inhibition [4]: > 50%; inhibition (THP-1 [5]): Dose-dependent effect; inhibition (Homo sapiens): Dose-dependent effect; inhibition (THP-1 [6]): Dose-dependent effect
CC(C)N(C(=O)c1ccc(-c2ccc(Cl)cc2)o1)c1ccc(N2CCNCC2)cc1 | 2.7 | 1.2 | > 20 | 
CCCN(C(=O)c1ccc(-c2ccc(Cl)cc2)o1)c1ccc(N2CCNCC2)cc1 |  |  | > 20 | 
O=C(c1ccc(-c2ccc(Cl)cc2)o1)N(Cc1ccccn1)c1ccc(N2CCNCC2)cc1 [listing 2 of 2 here] |  |  | > 20 | IC50 (Cytochrome P450 3A4 [21]): > 20 µM; IC50 (Cytochrome P450 3A4 [22]): > 20 µM; IC50 (Cytochrome P450 2C9 [23]): > 20 µM; IC50 (SW1353): 5.7 µM; IC50 (Cytochrome P450 2C9 [24]): > 30 µM; IC50 (THP-1 [5]): 5.2 µM; IC50 [25]: 2.2 µM; IC50 (Cytochrome P450 2D6 [26]): > 20 µM; IC50 (THP-1 [6]): 4.4 µM; IC50 (Cytochrome P450 2D6 [27]): > 20 µM
CCCCN(C(=O)c1ccc(-c2ccc(Cl)cc2)o1)c1ccc(N2CCNCC2)cc1 |  |  | 19 | 
Cn1ccnc1CN(C(=O)c1ccc(-c2ccc(Cl)cc2)o1)c1ccc(N2CCNCC2)cc1 |  |  | > 20 | 
Cl.O=C(c1ccc(-c2ccc(Cl)cc2)o1)N(Cc1ccccn1)c1ccc(N2CCNCC2)cc1 |  |  |  | AUC(0-t) at 6 h [28]: 2.3 µM·h
O=C(c1ccc(-c2ccc(Cl)cc2)o1)N(Cc1ccncc1)c1ccc(N2CCNCC2)cc1 |  |  | > 8 | 
O=C(Nc1ccc(N2CCNCC2=O)cc1)c1ccc(-c2ccc(Cl)cc2)o1 |  | 15 |  | 

The next lines start with results.

EC50 [2] [µM] | IC50 [3] [µM] | Structure (SMILES) | CC50 at 0.5 h [1] [µM] | other results
1.6 | 7.6 | O=C(Nc1ccc(N2CCNCC2)cc1)c1ccc(-c2ccc(Cl)cc2Cl)o1 | 8.1 | 
> 8 | 8 | O=C(Nc1ccc(N2CCNCC2)cc1)c1ccc(-c2ccccc2Cl)o1 | 15 | 
8 | 22 | COc1ccc(-c2ccc(C(=O)Nc3ccc(N4CCNCC4)cc3)o2)cc1 |  | 
3.9 | 11 | O=C(Nc1ccc(N2CCNCC2)cc1)c1cccc(-c2ccc(Cl)cc2)n1 | > 10 | 
> 7.7 | 20 | O=C(Nc1ccc(N2CCNCC2)cc1)c1ccc(-c2ccc(C(F)(F)F)cc2)o1 | > 15 | 
> 5 | > 20 | O=C(Nc1ccc(N2CCNCC2)cc1)c1ccc(-c2cccc(Cl)c2)o1 | 13 | 
> 3.4 | 6.7 | O=C(Nc1ccc(N2CCNCC2)c(F)c1)c1ccc(-c2ccc(Cl)cc2)o1 | 16 | 
> 8 | 6.9 | O=C(Nc1ccc(N2CCNCC2)cc1)c1ccc(-c2ccc(Cl)s2)o1 | > 20 | 
0.9 | 9.5 | O=C(Nc1ccc(N2CCNCC2)cc1)c1csc(-c2ccc(Cl)cc2)n1 | 0.9 | 
2 | 5.5 | O=C(Nc1ccc(N2CCNCC2)cc1)c1ccc(-c2ccc(Cl)cc2)o1 | > 10 | IC50 [7]: > 30 µM; IC50 [8]: > 30 µM; IC50 [9]: 7.5 µM; IC50 [10]: > 30 µM; IC50 [11]: > 30 µM; solubility [12]: > 20 µM; IC50 [13]: > 30 µM; IC50 [14]: > 30 µM; IC50 [15]: 5 µM; IC50 [16]: > 30 µM; IC50 [17]: > 30 µM; IC50 [18]: > 30 µM; IC50 [19]: > 30 µM; IC50 [20]: > 30 µM
1.9 | 7.5 | O=C(Nc1ccc(N2CCNCC2)cc1)c1cc(-c2ccc(Cl)cc2)on1 | 1 | 
5 | 9 | O=C(Nc1ccc(N2CCNCC2)cc1)c1ccc(-c2ccc(Cl)cc2)s1 | 8 | 
1.4 | 5.9 | Cc1cc(Cl)ccc1-c1ccc(C(=O)Nc2ccc(N3CCNCC3)cc2)o1 | 8.8 | 
